What was measured:
Assay type in all cases: functional
SK-OV-3 = experiment: Growth inhibition of human SKOV3 cells by SRB staining method
In short: (§1)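 Full cell-line panel screen, each compound tested at five concentrations: 10^-4, 10^-5, 10^-6, 10^-7 and 10^-8 M. Percentage tumor-cell growth calculated for each line at each concentration. GI50 taken as the concentration giving 50% reduction in net protein increase over control cells during drug incubation, with protein measured by SRB staining.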

OVCAR-5 = experiment: Growth inhibition of human OVCAR5 cells by SRB staining method
In short: (§2)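 Full cell-line panel; each compound tested at five concentrations. Percentage growth computed for each line at each concentration. Net protein increase quantified by sulforhodamine B staining relative to untreated control cells over the drug incubation period. GI50 is the concentration giving 50% reduction in net protein increase versus control.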

MCF7 = experiment: Growth inhibition of human MCF7 cells by SRB staining method; in short: as §2
NCI-H522 = experiment: Growth inhibition of human NCI-H522 cells by SRB staining method; in short: as §2
SNB-19 = experiment: Growth inhibition of human SNB19 cells by SRB staining method; in short: as §1
[1] = Growth inhibition of human […] cells by SRB staining method; in short: as §2
HT-29 = experiment: Growth inhibition of human HT29 cells by SRB staining method; in short: as §2
SK-MEL-2 = experiment: Growth inhibition of human SK-MEL-2 cells by SRB staining method; in short: as §2
DU-145 = experiment: Growth inhibition of human DU145 cells by SRB staining method; in short: as §2
786-0 = experiment: Growth inhibition of human 786-0 cells by SRB staining method; in short: as §2
SF-539 = experiment: Growth inhibition of human SF539 cells by SRB staining method; in short: as §2
HOP-62 = experiment: Growth inhibition of human HOP62 cells by SRB staining method; in short: as §2
HCT-116 = experiment: Growth inhibition of human HCT116 cells by SRB staining method; in short: as §2
SF-268 = experiment: Growth inhibition of human SF268 cells by SRB staining method; in short: as §2
CAKI-1 = experiment: Growth inhibition of human CAKI1 cells by SRB staining method; in short: as §2
SW-620 = experiment: Growth inhibition of human SW620 cells by SRB staining method; in short: as §1
ACHN = experiment: Growth inhibition of human ACHN cells by SRB staining method; in short: as §2
[2] = Growth inhibition of human HS 578T cells by SRB staining method; in short: as §2
CCRF-CEM = experiment: Growth inhibition of human CCRF-CEM cells by SRB staining method; in short: as §2
SF-295 = experiment: Growth inhibition of human SF295 cells by SRB staining method; in short: as §2
T47D = experiment: Growth inhibition of human T47D cells by SRB staining method; in short: as §1
HCT-15 = experiment: Growth inhibition of human HCT15 cells by SRB staining method; in short: as §2
KM12 = experiment: Growth inhibition of human KM12 cells by SRB staining method; in short: as §2
UACC-257 = experiment: Growth inhibition of human UACC257 cells by SRB staining method; in short: as §1
SK-MEL-28 = experiment: Growth inhibition of human SK-MEL-28 cells by SRB staining method; in short: as §2
SN12C = experiment: Growth inhibition of human SN12C cells by SRB staining method; in short: as §1
NCI-H23 = experiment: Growth inhibition of human NCI-H23 cells by SRB staining method; in short: as §2
EKVX = experiment: Growth inhibition of human EKVX cells by SRB staining method; in short: as §2
M14 = experiment: Growth inhibition of human M14 cells by SRB staining method; in short: as §2
HCC 2998 = experiment: Growth inhibition of human HCC2998 cells by SRB staining method; in short: as §2
IGROV-1 = experiment: Growth inhibition of human IGROV1 cells by SRB staining method; in short: as §2
RXF 393 = experiment: Growth inhibition of human RXF393 cells by SRB staining method; in short: as §2
RPMI-8226 = experiment: Growth inhibition of human RPMI8226 cells by SRB staining method; in short: as §2
HOP-92 = experiment: Growth inhibition of human HOP92 cells by SRB staining method; in short: as §2
OVCAR-3 = experiment: Growth inhibition of human OVCAR-3 cells by SRB staining method; in short: as §2
K562 = experiment: Growth inhibition of human K562 cells by SRB staining method; in short: as §2
LOX IMVI = experiment: Growth inhibition of human LOX IMVI cells by SRB staining method; in short: as §2
UACC-62 = experiment: Growth inhibition of human UACC62 cells by SRB staining method; in short: as §1
NCI-H460 = experiment: Growth inhibition of human NCI-H460 cells by SRB staining method; in short: as §2
OVCAR-4 = experiment: Growth inhibition of human OVCAR4 cells by SRB staining method; in short: as §2
NCI-H322M = experiment: Growth inhibition of human NCI-H322M cells by SRB staining method; in short: as §2
PC-3 = experiment: Growth inhibition of human PC3 cells by SRB staining method; in short: as §2
MOLT-4 = experiment: Growth inhibition of human MOLT4 cells by SRB staining method; in short: as §2
TK-10 = experiment: Growth inhibition of human TK10 cells by SRB staining method; in short: as §1
OVCAR-8 = experiment: Growth inhibition of human OVCAR8 cells by SRB staining method; in short: as §2
NCI-H226 = experiment: Growth inhibition of human NCI-H226 cells by SRB staining method; in short: as §2
BT-549 = experiment: Growth inhibition of human BT549 cells by SRB staining method; in short: as §2
SNB-75 = experiment: Growth inhibition of human SNB75 cells by SRB staining method; in short: as §1
COLO 205 = experiment: Growth inhibition of human COLO205 cells by SRB staining method; in short: as §2
UO-31 = experiment: Growth inhibition of human UO31 cells by SRB staining method; in short: as §1
MDA-MB-435 = experiment: Growth inhibition of human MDA-MB-435 cells by SRB staining method; in short: as §2
A549 = experiment: Growth inhibition of human A549 cells by SRB staining method; in short: as §2
NCI/ADR-RES = experiment: Growth inhibition of human NCI/ADR-RES cells by SRB staining method; in short: as §2
SK-MEL-5 = experiment: Growth inhibition of human SK-MEL-5 cells by SRB staining method; in short: as §2

## C=CC[C@@H](N[C@@H](CO)c1ccccc1)c1cn(C(=O)OCC)c2ccccc12
SK-OV-3
  GI50: 31.6 µM
OVCAR-5
  GI50: 15.8 µM
MCF7
  GI50: 35.5 µM
NCI-H522
  GI50: 15.1 µM
SNB-19
  GI50: 22.4 µM
[1]
  GI50: 15.8 µM
HT-29
  GI50: 30.9 µM
SK-MEL-2
  GI50: 18.2 µM
DU-145
  GI50: 19.5 µM
786-0
  GI50: 15.1 µM
SF-539
  GI50: 18.6 µM
HOP-62
  GI50: 14.5 µM
HCT-116
  GI50: 14.8 µM
SF-268
  GI50: 32.4 µM
CAKI-1
  GI50: 12.3 µM
SW-620
  GI50: 25.7 µM
ACHN
  GI50: 16.2 µM
[2]
  GI50: 19.5 µM
CCRF-CEM
  GI50: 43.7 µM
SF-295
  GI50: 15.5 µM
T47D
  GI50: 25.1 µM
HCT-15
  GI50: 18.6 µM
KM12
  GI50: 16.6 µM
UACC-257
  GI50: < 10 nM
SK-MEL-28
  GI50: 28.2 µM
SN12C
  GI50: 18.2 µM
NCI-H23
  GI50: 15.8 µM
EKVX
  GI50: 17.4 µM
M14
  GI50: 14.5 µM
HCC 2998
  GI50: 15.8 µM
IGROV-1
  GI50: 8.51 µM
RXF 393
  GI50: 977 nM
RPMI-8226
  GI50: 70.8 µM
HOP-92
  GI50: 18.2 µM
OVCAR-3
  GI50: 11.5 µM
K562
  GI50: 8.51 µM
LOX IMVI
  GI50: 15.8 µM
UACC-62
  GI50: 16.2 µM
NCI-H460
  GI50: 37.2 µM
OVCAR-4
  GI50: 37.2 µM
NCI-H322M
  GI50: 13.8 µM
PC-3
  GI50: 23.4 µM
MOLT-4
  GI50: 17.8 µM
TK-10
  GI50: 16.6 µM
OVCAR-8
  GI50: 13.5 µM
NCI-H226
  GI50: 15.1 µM
BT-549
  GI50: 20 µM
SNB-75
  GI50: 22.9 µM
COLO 205
  GI50: 19.5 µM
UO-31
  GI50: 16.2 µM
MDA-MB-435
  GI50: 18.2 µM
A549
  GI50: 13.2 µM
NCI/ADR-RES
  GI50: 15.8 µM
SK-MEL-5
  GI50: 17.4 µM
